Broadly, the IC50 is the concentration that gives 50% inhibition. Higher therefore signals weaker potency in that assay. As usually defined, the inhibition is the drop in the measured response relative to a control, in per cent.

Calls of active or inactive are those of the source. No cut-off for these calls is given here.

One assay has as its target T1, Beta-adrenergic receptor kinase 1 (Homo sapiens, UniProt P25098).
T1 sequence (P25098 whole entry): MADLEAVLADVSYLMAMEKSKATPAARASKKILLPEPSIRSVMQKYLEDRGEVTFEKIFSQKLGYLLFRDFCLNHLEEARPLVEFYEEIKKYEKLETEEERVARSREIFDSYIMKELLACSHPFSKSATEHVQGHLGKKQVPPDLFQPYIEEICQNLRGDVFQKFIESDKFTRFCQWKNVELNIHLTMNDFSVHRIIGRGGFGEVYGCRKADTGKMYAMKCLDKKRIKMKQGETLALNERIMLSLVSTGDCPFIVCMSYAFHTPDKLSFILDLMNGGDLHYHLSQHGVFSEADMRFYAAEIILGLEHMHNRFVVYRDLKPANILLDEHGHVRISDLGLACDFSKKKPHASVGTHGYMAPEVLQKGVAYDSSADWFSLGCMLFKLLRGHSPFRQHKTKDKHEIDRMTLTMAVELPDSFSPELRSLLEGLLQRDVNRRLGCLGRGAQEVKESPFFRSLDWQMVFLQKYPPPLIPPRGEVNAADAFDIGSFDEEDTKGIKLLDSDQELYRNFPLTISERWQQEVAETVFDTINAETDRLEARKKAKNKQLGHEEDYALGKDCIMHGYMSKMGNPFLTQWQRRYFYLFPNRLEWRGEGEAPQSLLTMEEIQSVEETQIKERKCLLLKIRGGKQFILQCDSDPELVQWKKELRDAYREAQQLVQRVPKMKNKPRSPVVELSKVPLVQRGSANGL
The experiment in a line: Inhibition of Beta-adrenergic receptor kinase 1. In outline:
(§1)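 Radiometric assay of βARK1 phosphorylating the intracellular C-terminal domain of human β2-adrenergic receptor (6.7 μM) with 10 mM [γ-32P]ATP (18.5 kBq). Stopped on ice water, then gel electrophoresis and imaging-plate readout of radioactivity. Inhibition % taken against control and background.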
`CCC(=O)n1nc2c(c1C(C)(C)C)C(=O)c1ccccc1-2` had a half-inhibitory concentration (IC50) of 563 µM.

For the compound `COC(=O)c1ccc(/C=C/c2ccc([N+](=O)[O-])o2)o1`, the concentration for half-maximal inhibition (IC50) stood at 126 µM.

A further assay concerns the target T2, Beta-adrenergic receptor kinase 1 (Homo sapiens) (UniProt P25098).
T2 sequence (whole entry): T1 sequence (P25098 whole entry)
The experiment in a line: Inhibition of Beta-adrenergic receptor kinase 1 at 1 mM (Inactive). In outline: as §1
As for `C/C(CCS(=O)(=O)c1ccccc1)=N\OC/C=C/Cl`, the inhibition entry was “inactive”. As for `COc1ccc(/C=N/c2ccc(O)cc2)cc1`, the inhibition entry is “inactive”. The same measure, in the same setting: the entry for `Cc1csc(-c2nc(-c3ccc(Cl)cc3)no2)c1Cl` is “inactive”; for `O=C(Nc1ccc(F)c([N+](=O)[O-])c1)Nc1cccc2c(O)cccc12` it is “inactive”; for `O=[N+]([O-])c1ccccc1/N=C/c1ccc2c(c1)OCO2` it is “inactive”. Turning to `CC(C)Sc1nc2sccn2c1/C=N/OCc1c(Cl)cccc1Cl`, the inhibition entry was “inactive”. Same read-out and setting: the entry for `CCCCCCCCCCCCCCCCN(C)c1ccc(S(C)(=O)=O)cc1N` is “inactive”; for `Clc1ccc(-c2csc(Nc3ccccc3)n2)cc1` it is “inactive”.

The target in the next assay is T2, Beta-adrenergic receptor kinase 1 (Homo sapiens). The experiment in a line: Inhibition of Beta-adrenergic receptor kinase 1 at 1 mM. In outline:
as §1
On to `Cc1ccc(Cl)cc1NCN1C(=O)CNC1=S`, for which the inhibition worked out at 26.5%. Still for that read-out and setting: under `Oc1nnc(Cc2ccc(-c3ccccc3Cl)o2)c2ccccc12` stands 67.3%. Take `O=C(NCc1ccco1)c1ccc([N+](=O)[O-])o1`: the inhibition worked out at 37.7%. Still for that read-out and setting: the figure for `O=C1C(O)=C(O)O[C@@H]1C1COC2(CCCCC2)O1` (stereo not given in full) is 0%.

On to `CCC(=O)n1nc2c(c1C(C)(C)C)C(=O)c1ccccc1-2`, for which the inhibition came to 52.7%. Regarding `COC(=O)c1sccc1Oc1ccc(C(F)(F)F)cc1NC=C(C#N)C#N`, the inhibition turned out to be 28.8%.

In the case of `CC(C)COC(=O)CSc1nc2c(c(=O)[nH]c(=O)n2C)n1C`, the inhibition worked out at 0%. With `Nc1nc(O)c2ncn([C@H]3O[C@@H]4COP(=O)(O)O[C@H]4[C@H]3O)c2n1`, the inhibition was 24.2%. For `CC(=O)CC(=O)Nc1cc(C(C)(C)C)sc1C(N)=O`, the inhibition was 37.3%. As to `CCOC(=O)c1cnc2c(C(F)(F)F)cccc2c1O`, the inhibition came to 20.1%. As for `COC(=O)c1ccc(/C=C/c2ccc([N+](=O)[O-])o2)o1`, the inhibition is 88.4%. With `NC(=O)c1ncn([C@@H]2O[C@@H](CO)[C@H](O)[C@@H]2O)n1`, the inhibition came out at 0%. In the case of `O=C1C(O)=C(O)O[C@H]1C1COC2(CCCCC2)O1` (stereo not given in full), the inhibition was 20.4%.

For another assay, the target named is cAMP-dependent protein kinase (PKA) (Homo sapiens) (UniProt P22694+P17612+P22612). Briefly: Inhibition of Protein kinase A (PKA) at 1 mM. Format: functional. The method in brief: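 Colorimetric kit assay of PKA (final 87 units/μL) with dye-linked kemptide substrate (LRRASLG). Incubated 30 min at 30 °C. Phosphorylated substrate captured on affinity membrane, eluted, read at OD 570 nm. PKI5-24 was the positive control.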
Regarding `CCC(=O)n1nc2c(c1C(C)(C)C)C(=O)c1ccccc1-2`, the inhibition was -2.2%. As to `COC(=O)c1ccc(/C=C/c2ccc([N+](=O)[O-])o2)o1`, the inhibition was 1.8%.

These data come from ChEMBL document CHEMBL1135415, “Rational design and evaluation of new lead compound structures for selective betaARK1 inhibitors” (J Med Chem, 2002).
